Assay results reported in ChEMBL document CHEMBL2069246, “Oxadiazoles in medicinal chemistry” (J Med Chem, 2012).

Key:
CYP1A2 = target: T1, CYP1A2 (Homo sapiens, UniProt P05177); test: Time dependent inhibition of human recombinant CYP1A2 coexpressed in Escherichia coli at 50 uM using phenacetin as probe; assay type: ADME
T1 sequence (P05177 whole entry): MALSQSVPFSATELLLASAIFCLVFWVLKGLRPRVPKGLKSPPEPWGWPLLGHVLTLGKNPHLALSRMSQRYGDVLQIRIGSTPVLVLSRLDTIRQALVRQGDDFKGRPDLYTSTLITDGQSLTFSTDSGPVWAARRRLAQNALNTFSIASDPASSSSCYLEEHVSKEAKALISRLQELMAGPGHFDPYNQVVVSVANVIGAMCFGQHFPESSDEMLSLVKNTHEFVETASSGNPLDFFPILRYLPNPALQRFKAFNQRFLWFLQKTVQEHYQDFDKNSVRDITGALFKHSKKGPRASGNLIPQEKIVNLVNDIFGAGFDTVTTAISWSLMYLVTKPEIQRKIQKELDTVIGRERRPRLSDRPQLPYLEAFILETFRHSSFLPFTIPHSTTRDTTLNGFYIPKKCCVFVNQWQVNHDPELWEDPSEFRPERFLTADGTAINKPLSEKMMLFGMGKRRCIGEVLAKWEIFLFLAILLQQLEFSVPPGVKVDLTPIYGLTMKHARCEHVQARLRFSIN
Outline: (§1)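 Time-dependent inhibition of human recombinant P450s. Compound is preincubated 30 min at 37 °C with and without NADPH, then percent inhibition is read. Run at 10 and 50 μM, with the 50 μM value reported.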

Cytochrome P450 1A2 [1] = target: T2, Cytochrome P450 1A2 (Homo sapiens, UniProt P05177); test: Activity of human recombinant CYP1A2 assessed as enzyme contribution towards compound metabolism at 37 degC; assay type: ADME
T2 sequence (P05177 whole entry): T1 sequence (P05177 whole entry)
Outline: (§2)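 CYP reaction phenotyping with human recombinant P450 isoforms at 37 °C. Each isoform's share of compound metabolism is given as percent contribution relative to the other isoforms in the test.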

Cytochrome P450 2C9 [2] = target: T3, Cytochrome P450 2C9 (Homo sapiens, UniProt P11712); test: Activity of human recombinant CYP2C9 assessed as enzyme contribution towards compound metabolism at 37 degC; assay type: ADME; outline: as §2
T3 sequence (P11712 whole entry): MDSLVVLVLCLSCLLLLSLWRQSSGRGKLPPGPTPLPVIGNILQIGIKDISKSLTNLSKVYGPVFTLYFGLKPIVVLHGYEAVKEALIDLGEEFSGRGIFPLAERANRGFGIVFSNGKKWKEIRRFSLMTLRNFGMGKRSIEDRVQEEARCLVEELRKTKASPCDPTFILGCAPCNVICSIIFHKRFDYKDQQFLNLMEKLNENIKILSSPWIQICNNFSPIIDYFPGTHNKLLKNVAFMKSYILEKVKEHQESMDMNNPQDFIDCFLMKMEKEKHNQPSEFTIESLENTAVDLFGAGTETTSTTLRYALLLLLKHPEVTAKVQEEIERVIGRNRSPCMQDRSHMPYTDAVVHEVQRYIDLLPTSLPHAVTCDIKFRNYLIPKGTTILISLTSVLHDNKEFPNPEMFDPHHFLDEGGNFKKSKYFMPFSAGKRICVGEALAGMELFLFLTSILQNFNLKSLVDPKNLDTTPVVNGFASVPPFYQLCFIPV

Cytochrome P450 2C8 [3] = target: T4, Cytochrome P450 2C8 (Homo sapiens, UniProt P10632); test: Inhibition of human recombinant CYP2C8 coexpressed in Escherichia coli; assay type: ADME
T4 sequence (P10632 whole entry): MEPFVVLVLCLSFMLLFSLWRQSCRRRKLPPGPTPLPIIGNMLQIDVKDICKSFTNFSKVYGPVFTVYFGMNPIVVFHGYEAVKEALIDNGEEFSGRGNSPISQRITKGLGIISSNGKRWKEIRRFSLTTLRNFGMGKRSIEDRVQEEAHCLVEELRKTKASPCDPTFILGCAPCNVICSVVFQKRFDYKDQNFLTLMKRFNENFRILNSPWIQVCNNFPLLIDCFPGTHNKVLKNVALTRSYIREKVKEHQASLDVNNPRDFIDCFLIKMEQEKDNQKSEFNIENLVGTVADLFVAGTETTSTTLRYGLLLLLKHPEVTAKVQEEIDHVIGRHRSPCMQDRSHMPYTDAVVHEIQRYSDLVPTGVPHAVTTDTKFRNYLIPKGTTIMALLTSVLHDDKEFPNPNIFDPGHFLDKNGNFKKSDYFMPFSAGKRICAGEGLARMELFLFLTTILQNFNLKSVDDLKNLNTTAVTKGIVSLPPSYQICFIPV
Outline: (§3)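 Human recombinant cytochrome P450s at 37 °C. Read-out is inhibition of metabolic degradation of each isoform's substrate. Percent inhibition is measured at five test concentrations and converted to IC50.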

Cytochrome P450 2D6 [4] = target: T5, Cytochrome P450 2D6 (Homo sapiens, UniProt P10635); test: Activity of human recombinant CYP2D6 assessed as enzyme contribution towards compound metabolism at 37 degC; assay type: ADME; outline: as §2
T5 sequence (P10635 whole entry): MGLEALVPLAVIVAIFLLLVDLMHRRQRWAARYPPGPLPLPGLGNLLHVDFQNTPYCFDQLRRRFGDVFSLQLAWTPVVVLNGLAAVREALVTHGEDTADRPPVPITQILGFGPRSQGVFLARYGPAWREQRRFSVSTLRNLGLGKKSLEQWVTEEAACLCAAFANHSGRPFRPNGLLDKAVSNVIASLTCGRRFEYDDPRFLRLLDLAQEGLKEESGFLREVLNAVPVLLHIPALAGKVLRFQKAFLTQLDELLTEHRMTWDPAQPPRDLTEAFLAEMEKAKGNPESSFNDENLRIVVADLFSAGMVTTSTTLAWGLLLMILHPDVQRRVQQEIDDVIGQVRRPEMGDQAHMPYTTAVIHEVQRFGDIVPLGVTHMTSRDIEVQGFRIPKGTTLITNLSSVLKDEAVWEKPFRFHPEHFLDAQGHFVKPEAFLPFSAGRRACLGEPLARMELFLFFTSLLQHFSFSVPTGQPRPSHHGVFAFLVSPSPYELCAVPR

CYP2C9 = CYP2C9 (Homo sapiens, UniProt P11712); test: Time dependent inhibition of human recombinant CYP2C9 coexpressed in Escherichia coli at 50 uM using diclofenac as probe; assay type: ADME; outline: as §1
Chain of CYP2C9 (P11712 whole entry): as the sequence (P11712 whole entry) above

CYP2C19 = CYP2C19 (Homo sapiens, UniProt P33261); test: Time dependent inhibition of human recombinant CYP2C19 coexpressed in Escherichia coli at 50 uM using mephenytoin as probe; assay type: ADME; outline: as §1
Chain of CYP2C19 (P33261 whole entry): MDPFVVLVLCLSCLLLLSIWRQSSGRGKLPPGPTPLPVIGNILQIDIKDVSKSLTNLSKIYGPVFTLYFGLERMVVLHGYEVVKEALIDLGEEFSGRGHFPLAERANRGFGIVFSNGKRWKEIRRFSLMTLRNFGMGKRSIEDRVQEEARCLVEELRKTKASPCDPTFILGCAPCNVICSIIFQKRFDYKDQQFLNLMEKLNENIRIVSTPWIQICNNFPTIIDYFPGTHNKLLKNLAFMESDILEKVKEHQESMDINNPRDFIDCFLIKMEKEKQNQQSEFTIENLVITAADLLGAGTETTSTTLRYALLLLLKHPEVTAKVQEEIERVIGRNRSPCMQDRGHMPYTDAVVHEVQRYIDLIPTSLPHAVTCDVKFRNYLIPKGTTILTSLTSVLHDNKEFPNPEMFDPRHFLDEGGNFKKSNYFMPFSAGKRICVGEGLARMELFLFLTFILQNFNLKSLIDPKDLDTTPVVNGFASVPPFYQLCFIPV

[5] = Intrinsic clearance in human liver microsomes at 1 mg/ml; assay type: ADME, Microsome; conditions: read-out: CLH
Outline: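 Compound incubated 45 min at 37 °C with human liver microsomes at 1 mg/mL. CLint is taken from the rate of parent disappearance.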

Cytochrome P450 3A4 [6] = target: T6, Cytochrome P450 3A4 (Homo sapiens, UniProt P08684); test: Inhibition of human recombinant CYP3A4 coexpressed in Escherichia coli; assay type: ADME; outline: as §3
T6 sequence (P08684 whole entry): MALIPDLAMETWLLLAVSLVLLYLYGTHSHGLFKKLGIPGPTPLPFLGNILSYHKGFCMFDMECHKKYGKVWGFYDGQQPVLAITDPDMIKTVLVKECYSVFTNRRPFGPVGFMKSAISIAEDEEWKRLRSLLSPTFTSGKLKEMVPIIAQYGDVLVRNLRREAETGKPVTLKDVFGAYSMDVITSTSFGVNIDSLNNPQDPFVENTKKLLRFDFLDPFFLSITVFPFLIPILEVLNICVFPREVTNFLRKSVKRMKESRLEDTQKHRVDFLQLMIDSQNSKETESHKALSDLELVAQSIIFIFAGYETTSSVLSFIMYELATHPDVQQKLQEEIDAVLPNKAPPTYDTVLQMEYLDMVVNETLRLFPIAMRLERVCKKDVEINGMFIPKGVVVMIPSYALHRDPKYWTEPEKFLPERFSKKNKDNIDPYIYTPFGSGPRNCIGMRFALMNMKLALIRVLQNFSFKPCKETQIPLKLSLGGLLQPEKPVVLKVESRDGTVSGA

Cytochrome P450 2D6 [7] = target: T5, Cytochrome P450 2D6; test: Inhibition of human recombinant CYP2D6 coexpressed in Escherichia coli; assay type: ADME; outline: as §3
CYP2C8 = target: T7, CYP2C8 (Homo sapiens, UniProt P10632); test: Time dependent inhibition of human recombinant CYP2C8 coexpressed in Escherichia coli at 50 uM using amodiaquine as probe; assay type: ADME; outline: as §1
T7 sequence (P10632 whole entry): T4 sequence (P10632 whole entry)

CYP3A4 = CYP3A4 (Homo sapiens, UniProt P08684); test: Time dependent inhibition of human recombinant CYP3A4 coexpressed in Escherichia coli at 50 uM using midazolam as probe; assay type: ADME; outline: as §1
Chain of CYP3A4 (P08684 whole entry): as above

Cytochrome P450 2C19 [8] = target: T8, Cytochrome P450 2C19 (Homo sapiens, UniProt P33261); test: Activity of human recombinant CYP2C19 assessed as enzyme contribution towards compound metabolism at 37 degC; assay type: ADME; outline: as §2
T8 sequence (P33261 whole entry): as the sequence (P33261 whole entry) above

Cytochrome P450 3A4 [9] = target: T6, Cytochrome P450 3A4; test: Activity of human recombinant CYP3A4 assessed as enzyme contribution towards compound metabolism at 37 degC; assay type: ADME; design: concentration or dose not given beside the values; outline: as §2
Cytochrome P450 2C8 [10] = target: T4, Cytochrome P450 2C8; test: Activity of human recombinant CYP2C8 assessed as enzyme contribution towards compound metabolism at 37 degC; assay type: ADME; outline: as §2
Cytochrome P450 1A2 [11] = target: T2, Cytochrome P450 1A2; test: Inhibition of human recombinant CYP1A2 coexpressed in Escherichia coli using phenacetin as probe; assay type: ADME; outline: as §3
Cytochrome P450 2C9 [12] = target: T3, Cytochrome P450 2C9; test: Inhibition of human recombinant CYP2C9 coexpressed in Escherichia coli; assay type: ADME; outline: as §3
Cytochrome P450 2C19 [13] = target: T8, Cytochrome P450 2C19; test: Inhibition of human recombinant CYP2C19 coexpressed in Escherichia coli; assay type: ADME; outline: as §3
CYP2D6 = CYP2D6 (Homo sapiens, UniProt P10635); test: Time dependent inhibition of human recombinant CYP2D6 coexpressed in Escherichia coli at 50 uM using bufuralol as probe; assay type: ADME; outline: as §1
Chain of CYP2D6 (P10635 whole entry): as the sequence (P10635 whole entry) above

[14] = Lipophilicity, log D of the compound at pH 7.4; assay type: physicochemical; conditions: buffer
[15] = Dissociation constant, pKa of the compound; assay type: physicochemical

Structure (SMILES)	inhibition at 50 µM (CYP1A2)	Activity (Cytochrome P450 1A2 [1])	CYP isoform contribution to compound metabolism (Cytochrome P450 2C9 [2])	IC50 (Cytochrome P450 2C8 [3])	Activity (Cytochrome P450 2D6 [4])	inhibition at 50 µM (CYP2C9)	inhibition at 50 µM (CYP2C19)	microsomal CLint [5]	IC50 (Cytochrome P450 3A4 [6])	IC50 (Cytochrome P450 2D6 [7])	inhibition at 50 µM (CYP2C8)	inhibition at 50 µM (CYP3A4)	Activity (Cytochrome P450 2C19 [8])	Activity (Cytochrome P450 3A4 [9])	Activity (Cytochrome P450 2C8 [10])	IC50 (Cytochrome P450 1A2 [11])	IC50 (Cytochrome P450 2C9 [12])	IC50 (Cytochrome P450 2C19 [13])	inhibition at 50 µM (CYP2D6)	logD [14]	further results
O=C(NCc1ccncc1)c1nnc(CS(=O)(=O)c2ccccc2)o1	< 10%	0%	0%	> 20 µM	100%	< 19%	< 12%	< 5 µL/min/mg	> 20 µM	5.7 µM	< 14%	< 7%	0%	0%	0%	> 20 µM	1.7 µM	9.8 µM	< 11%		
CCOC(=O)N1CCN(Cc2nnc(-c3cccc(Cl)c3)o2)CC1																				3.3	pKa [15]: 3.5
CN(Cc1nc2ccccc2c(=O)[nH]1)Cc1nc(-c2ccccc2)no1																				3.1	pKa [15]: 2.1
CCOC(=O)N1CCN(Cc2nnc(-c3cc(Cl)ccc3F)o2)CC1																				3.2	pKa [15]: 3.5
O=C(NC1CCCCC1)c1nnc(CS(=O)(=O)c2ccccc2)o1	< 7%	0%	0%	> 20 µM	2.4%	< 19%	< 12%	< 5 µL/min/mg	> 20 µM	> 20 µM	< 13%	< 7%	45.4%	52.2%	0%	> 20 µM	> 20 µM	> 20 µM	< 9%		
CCOC(=O)N1CCN(Cc2nc(-c3cccc(Cl)c3)no2)CC1																				4.8	pKa [15]: 3.4
Clc1cc(-c2nnc(CSc3nnc(-c4ccncc4)n3C3CC3)o2)ccn1	< 10%	0%	0%	> 20 µM	0%	< 19%	< 12%	8 µL/min/mg	> 20 µM	> 20 µM	< 14%	< 7%	0%	100%	0%	> 20 µM	> 20 µM	> 20 µM	< 11%		
Clc1cc(-c2nc(CSc3nnc(-c4ccncc4)n3C3CC3)no2)ccn1	< 10%	0.2%	0%	> 20 µM	0%	< 19%	< 12%	> 300 µL/min/mg	14.2 µM	> 20 µM	< 14%	30%	0.1%	99.5%	0.2%	> 20 µM	> 20 µM	> 20 µM	< 11%		
O=C(NCc1ccncc1)c1nc(CS(=O)(=O)c2ccccc2)no1	< 10%	0%	0.1%	> 20 µM	0.1%	< 19%	< 12%	93 µL/min/mg	14.6 µM	9.4 µM	< 14%	42%	0.1%	99.8%	0%	> 20 µM	2.2 µM	1.3 µM	< 11%		
c1cc(-c2nnc(C3CCCCC3)o2)ccn1	< 10%	68.5%	2.4%	> 20 µM	1.1%	< 19%	13%	17 µL/min/mg	> 20 µM	> 20 µM	< 14%	< 7%	14.8%	11.7%	1.5%	> 20 µM	> 20 µM	1.3 µM	< 11%		
c1ccc(CN2CCN(Cc3nc(-c4ccccc4)no3)CC2)cc1	< 7%	1.5%	1%	> 20 µM	2.3%	< 19%	< 12%	9 µL/min/mg	> 20 µM	10.2 µM	< 13%	9%	2.2%	92.1%	0.9%	> 20 µM		> 20 µM	< 9%	5.1	pKa [15]: 6.7
